# Results published in ChEMBL document CHEMBL1129650, “Structure-activity relationships of novel hematoregulatory peptides” (1996).
# Bridge positions count the residues as written; N and C are the ends. Square brackets hold non-standard residues; d marks the D form. Peptide text beside a SMILES is read from it. I, II: the chains in the order shown. pGlu = O=C1CC[C@@H](C(=O)O)N1
# System: C6
# Experiment: Relative potency for induction of Colony-Stimulating activity(CSA) of C6 stromal line.
# Assay type: functional, Mus musculus
# Set-up: reference not given here
# Outline: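 Murine C6 stromal cells (or subclone C6.4) were grown to confluence in RPMI with 10% FBS, then switched to serum-free medium with peptide (initially 0.001–1000 ng/mL, log doses, duplicate wells). Exposure was 1 h at 37 °C, followed by washing, and conditioned supernatant was collected 24 h later. Supernatant (10–2.5% v/v) plus C57Bl/6 femoral marrow went into 0.3% agar with 15% FBS for 7 days. Colonies of >50 cells were counted in triplicate. EC50 was taken from the ascending curve and expressed relative to the reference peptide.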
row,SMILES,Relative potency
1,NCCCC[C@H](NC(=O)[C@H](CCCC[C@H](NC(=O)[C@H](CC(=O)O)NC(=O)[C@H](CC(=O)O)NC(=O)[C@@H]1CCC(=O)N1)C(=O)N[C@@H](CCCCN)C(=O)O)NC(=O)[C@H](CC(=O)O)NC(=O)[C@H](CC(=O)O)NC(=O)[C@@H]1CCC(=O)N1)C(=O)O,1
2,NC(=O)CC[C@H](NC(=O)[C@H](CC[C@H](NC(=O)[C@H](CO)NC(=O)[C@H](CO)NC(=O)c1ccccn1)C(=O)N[C@@H](CCC(N)=O)C(N)=O)NC(=O)[C@H](CO)NC(=O)[C@H](CO)NC(=O)c1ccccn1)C(N)=O,<1e-06
3,NCCCC[C@H](NC(=O)[C@@H](CCCC[C@@H](NC(=O)[C@H](CC(=O)O)NC(=O)[C@H](CCC(=O)O)NC(=O)[C@@H]1CCC(=O)N1)C(=O)N[C@@H](CCCCN)C(=O)O)NC(=O)[C@H](CC(=O)O)NC(=O)[C@H](CCC(=O)O)NC(=O)[C@@H]1CCC(=O)N1)C(=O)O,<1e-06
4,NCCCC[C@H](NC(=O)[C@H](CCCC[C@H](NC(=O)[C@H](CC(=O)O)NC(=O)[C@H](CCC(=O)O)NC(=O)[C@@H]1CCC(=O)N1)C(=O)N[C@@H](CCCCN)C(N)=O)NC(=O)[C@H](CC(=O)O)NC(=O)[C@H](CCC(=O)O)NC(=O)[C@@H]1CCC(=O)N1)C(N)=O,1
5,NCCCC[C@H](NC(=O)[C@H](CCCC[C@H](NC(=O)[C@H](CCC(=O)O)NC(=O)[C@H](CCC(=O)O)NC(=O)[C@@H]1CCC(=O)N1)C(=O)N[C@@H](CCCCN)C(=O)O)NC(=O)[C@H](CCC(=O)O)NC(=O)[C@H](CCC(=O)O)NC(=O)[C@@H]1CCC(=O)N1)C(=O)O,1
6,NCCCC[C@H](NC(=O)[C@H](CCCC[C@H](NC(=O)[C@H](CC(=O)O)NC(=O)[C@H](CCC(=O)O)NC(=O)[C@H]1CCC(=O)N1)C(=O)N[C@@H](CCCCN)C(=O)O)NC(=O)[C@H](CC(=O)O)NC(=O)[C@H](CCC(=O)O)NC(=O)[C@H]1CCC(=O)N1)C(=O)O,0.0001
7,NCCCC[C@H](NC(=O)[C@H](CCCCCC[C@H](NC(=O)[C@H](CC(=O)O)NC(=O)[C@H](CCC(=O)O)NC(=O)[C@@H]1CCC(=O)N1)C(=O)N[C@@H](CCCCN)C(=O)O)NC(=O)[C@H](CC(=O)O)NC(=O)[C@H](CCC(=O)O)NC(=O)[C@@H]1CCC(=O)N1)C(=O)O,<1e-06
8,NCCCC[C@H](NC(=O)[C@H](CCCCC[C@H](NC(=O)[C@H](CC(=O)O)NC(=O)[C@H](CCC(=O)O)NC(=O)[C@@H]1CCC(=O)N1)C(=O)N[C@@H](CCCCN)C(=O)O)NC(=O)[C@H](CC(=O)O)NC(=O)[C@H](CCC(=O)O)NC(=O)[C@@H]1CCC(=O)N1)C(=O)O,<1e-06
9,NCCCC[C@H](NC(=O)[C@H](CCCC[C@H](NC(=O)[C@H](CC(=O)O)NC(=O)[C@H](CCC(=O)O)NC(=O)[C@@H]1CCCO1)C(=O)N[C@@H](CCCCN)C(=O)O)NC(=O)[C@H](CC(=O)O)NC(=O)[C@H](CCC(=O)O)NC(=O)[C@@H]1CCCO1)C(=O)O,<1e-06
10,NCCCC[C@@H](NC(=O)[C@H](CCCC[C@H](NC(=O)[C@H](CC(=O)O)NC(=O)[C@H](CCC(=O)O)NC(=O)[C@@H]1CCC(=O)N1)C(=O)N[C@H](CCCCN)C(=O)O)NC(=O)[C@H](CC(=O)O)NC(=O)[C@H](CCC(=O)O)NC(=O)[C@@H]1CCC(=O)N1)C(=O)O,<1e-06
11,CCCC[C@H](NC(=O)[C@H](CCCC[C@H](NC(=O)[C@H](C)NC(=O)[C@H](CO)NC(=O)c1ccccn1)C(=O)N[C@@H](CCCC)C(N)=O)NC(=O)[C@H](C)NC(=O)[C@H](CO)NC(=O)c1ccccn1)C(N)=O,<1e-06
12,NCCC[C@H](NC(=O)[C@H](CCCC[C@H](NC(=O)[C@H](CC(=O)O)NC(=O)[C@H](CCC(=O)O)NC(=O)[C@@H]1CCC(=O)N1)C(=O)N[C@@H](CCCN)C(=O)O)NC(=O)[C@H](CC(=O)O)NC(=O)[C@H](CCC(=O)O)NC(=O)[C@@H]1CCC(=O)N1)C(=O)O,<1e-06
13,NCCCC[C@H](NC(=O)[C@H](CC[C@H](NC(=O)[C@H](CC(=O)O)NC(=O)[C@H](CCC(=O)O)NC(=O)c1ccccn1)C(=O)N[C@@H](CCCCN)C(N)=O)NC(=O)[C@H](CC(=O)O)NC(=O)[C@H](CCC(=O)O)NC(=O)c1ccccn1)C(N)=O,100
14,NCCCC[C@H](NC(=O)[C@H](CCCC[C@H](NC(=O)[C@H](CC(=O)O)NC(=O)[C@H](CO)NC(=O)c1ccccn1)C(=O)N[C@@H](CCCCN)C(=O)O)NC(=O)[C@H](CC(=O)O)NC(=O)[C@H](CO)NC(=O)c1ccccn1)C(=O)O,100
15,NCCCC[C@H](NC(=O)[C@H](CCCC[C@H](NC(=O)[C@H](CC(=O)O)NC(=O)[C@H](CCC(=O)O)NC(=O)C1CCCCC1)C(=O)N[C@@H](CCCCN)C(=O)O)NC(=O)[C@H](CC(=O)O)NC(=O)[C@H](CCC(=O)O)NC(=O)C1CCCCC1)C(=O)O,<1e-06
16,NCCCC[C@H](NC(=O)[C@H](CCCC[C@H](NC(=O)[C@H](CC(=O)O)NC(=O)[C@H](CCC(=O)O)NC(=O)c1cccs1)C(=O)N[C@@H](CCCCN)C(=O)O)NC(=O)[C@H](CC(=O)O)NC(=O)[C@H](CCC(=O)O)NC(=O)c1cccs1)C(=O)O,<1e-06
17,NCCCC[C@H](NC(=O)[C@H](CCC(=O)O)NC(=O)[C@@H]1CCC(=O)N1)C(=O)N[C@@H](CCCC[C@H](NC(=O)[C@H](CCCCN)NC(=O)[C@H](CCC(=O)O)NC(=O)[C@@H]1CCC(=O)N1)C(=O)N[C@@H](CC(=O)O)C(=O)O)C(=O)N[C@@H](CC(=O)O)C(=O)O,< 1e-06
18,NCCCC[C@H](NC(=O)[C@H](CCCC[C@H](NC(=O)[C@@H](CC(=O)O)NC(=O)[C@H](CCC(=O)O)NC(=O)[C@@H]1CCC(=O)N1)C(=O)N[C@@H](CCCCN)C(=O)O)NC(=O)[C@@H](CC(=O)O)NC(=O)[C@H](CCC(=O)O)NC(=O)[C@@H]1CCC(=O)N1)C(=O)O,<1e-06
19,NCCCC[C@H](NC(=O)[C@H](CCC[C@H](NC(=O)[C@H](CC(=O)O)NC(=O)[C@H](CCC(=O)O)NC(=O)[C@@H]1CCC(=O)N1)C(=O)N[C@@H](CCCCN)C(=O)O)NC(=O)[C@H](CC(=O)O)NC(=O)[C@H](CCC(=O)O)NC(=O)[C@@H]1CCC(=O)N1)C(=O)O,< 1e-06
20,NCCCC[C@H](NC(=O)[C@H](CCCC[C@H](NC(=O)[C@H](CC(=O)O)NC(=O)[C@H](CCC(=O)O)NC(=O)c1ccc2ccccc2n1)C(=O)N[C@@H](CCCCN)C(=O)O)NC(=O)[C@H](CC(=O)O)NC(=O)[C@H](CCC(=O)O)NC(=O)c1ccc2ccccc2n1)C(=O)O,<1e-06
21,NCCCC[C@@H](CO)NC(=O)[C@H](CCCC[C@H](NC(=O)[C@H](CC(=O)O)NC(=O)[C@H](CCC(=O)O)NC(=O)[C@@H]1CCC(=O)N1)C(=O)N[C@H](CO)CCCCN)NC(=O)[C@H](CC(=O)O)NC(=O)[C@H](CCC(=O)O)NC(=O)[C@@H]1CCC(=O)N1,<1e-06
22,NCCCC[C@H](NC(=O)[C@H](CCCC[C@H](NC(=O)[C@H](CC(=O)O)NC(=O)[C@H](CO)NC(=O)[C@@H]1CCC(=O)N1)C(=O)N[C@@H](CCCCN)C(=O)O)NC(=O)[C@H](CC(=O)O)NC(=O)[C@H](CO)NC(=O)[C@@H]1CCC(=O)N1)C(=O)O,10
23,NCCCC[C@H](NC(=O)[C@H](CC[C@H](NC(=O)[C@H](CC(=O)O)NC(=O)[C@H](CCC(=O)O)NC(=O)[C@@H]1CCC(=O)N1)C(=O)N[C@@H](CCCCN)C(=O)O)NC(=O)[C@H](CC(=O)O)NC(=O)[C@H](CCC(=O)O)NC(=O)[C@@H]1CCC(=O)N1)C(=O)O,1000
24,N=C(N)NCCC[C@@H](NC(=O)[C@H](CCCC[C@H](NC(=O)[C@H](CC(=O)O)NC(=O)[C@H](CCC(=O)O)NC(=O)[C@@H]1CCC(=O)N1)C(=O)N[C@H](CCCNC(=N)N)C(=O)O)NC(=O)[C@H](CC(=O)O)NC(=O)[C@H](CCC(=O)O)NC(=O)[C@@H]1CCC(=O)N1)C(=O)O,<1e-06
25,NCCCC[C@H](NC(=O)[C@H](CC[C@H](NC(=O)[C@H](CC(=O)O)NC(=O)[C@H](CO)NC(=O)c1ccccn1)C(=O)N[C@@H](CCCCN)C(=O)O)NC(=O)[C@H](CC(=O)O)NC(=O)[C@H](CO)NC(=O)c1ccccn1)C(=O)O,10000
26,NCCCC[C@H](NC(=O)[C@H](CSSC[C@H](NC(=O)[C@H](CC(=O)O)NC(=O)[C@H](CCC(=O)O)NC(=O)[C@@H]1CCC(=O)N1)C(=O)N[C@@H](CCCCN)C(=O)O)NC(=O)[C@H](CC(=O)O)NC(=O)[C@H](CCC(=O)O)NC(=O)[C@@H]1CCC(=O)N1)C(=O)O (I: [pGlu]EDCK-OH / II: [pGlu]EDCK-OH; disulfide I:4-II:4),0.01
27,NCCCC[C@H](NC(=O)[C@H](CCCC[C@H](NC(=O)[C@H](CC(=O)O)NC(=O)[C@H](CCC(=O)O)NC(=O)[C@@H]1CCC(=O)N1)C(=O)N[C@@H](CCCCN)C(=O)O)NC(=O)[C@H](CC(=O)O)NC(=O)[C@H](CCC(=O)O)NC(=O)[C@@H]1CCC(=O)N1)C(=O)O [GLASPIMOD],1
